Source: PubChem BioAssay (several laboratories)
TAAR1 ag: human TAAR1 agonism; activation, % at 3 µM; Q96RJ0; CHO RD-HGA16 TAAR1, Fluo-8 calcium fluorescence; vehicle wells 0%, saturating PEA agonist 100%; hit rate 0.99% among 360,000;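 active means activation above the mean activation of all test compounds in the run plus 3 SD, cut at about 38% in these data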
Target sequence (Q96RJ0 whole entry, looked up): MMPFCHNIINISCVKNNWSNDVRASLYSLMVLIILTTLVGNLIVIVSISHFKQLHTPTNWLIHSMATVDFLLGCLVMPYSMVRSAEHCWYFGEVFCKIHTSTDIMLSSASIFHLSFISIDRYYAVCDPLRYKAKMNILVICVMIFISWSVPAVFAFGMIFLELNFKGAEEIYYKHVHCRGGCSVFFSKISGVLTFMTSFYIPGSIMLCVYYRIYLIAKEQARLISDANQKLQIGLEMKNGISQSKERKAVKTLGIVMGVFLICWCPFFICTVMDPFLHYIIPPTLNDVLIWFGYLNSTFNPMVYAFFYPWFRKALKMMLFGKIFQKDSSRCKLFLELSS
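Benchmarks: low control DMSO, high control PEA (EC100); System: CHO RD-HGA16 cells carrying human TAAR1 plus Gα16; Detection: Fluo-8 fluorescence, 5 s baseline then 140 s kinetic read; Schedule: 17-24 h plating, Fluo-8 75 min 37 °C, 30 min RT; Read-out basis: % activation from peak over basal fluorescence ratio, DMSO-to-PEA scaled.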
CRFR2-BP antag: antagonists of CRF-binding protein/CRF-R2 receptor complex. HEK293 CRF-R2/CRF-BP, CRF-induced calcium fluorescence. inhibition, % at 11.8 µM. AID 588475. hit rate 0.59% among 350,000;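 active means inhibition of the ligand-induced calcium signal above about 50% at the single tested concentration, limit read from the data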
CRFBP-R2 agonist: CRF-BP/CRF-R2 complex agonism; HEK293 CRF-R2/CRF-BP, calcium dye fluorescence (FLIPR); percent of saturating CRF peptide response; activation, % at 13.2 µM; hit rate 0.46% among 350,000; AID 588473;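 active means activation of at least 50%, plus an integration ratio under a set limit after plate pattern correction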;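 further: plate controls were neutral control wells without compound for no effect and CRF at EC100 for full effect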
TMEM16A act: mouse TMEM16A channel activation, primary screen. Q8BHY3. HEK293 TMEM16A/YFP-H148Q/I152L, iodide quench fluorescence; hits give low values. B-score at 10 µM. hit rate 0.3% among 340,000;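 active means fluorescence-ratio B-score plate-corrected deviation score at least 3 library SD below zero, with starting fluorescence score within 5 deviations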;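 further: channel opened by trigger with iodide after compound preincubation; score built on the fluorescence ratio of max minus min over baseline; more negative score means more quench and so TMEM16A activation or potentiation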
TMEM16A inh: blocks the mouse calcium-activated chloride channel TMEM16A; HEK293 TMEM16A/YFP iodide influx fluorescence, ionomycin; normalized B-score (activity score, 25-100; higher = stronger inhibition) at 10 µM; hit rate 1.2% among 310,000; AID 588511;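 active means ratio plate-corrected score three or more library SD toward inhibition, starting fluorescence score within five deviations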;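 further: score derived from kinetic fluorescence span divided by baseline fluorescence per well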
TAAR1 antag: human TAAR1 antagonism; Q96RJ0; CHO RD-HGA16 TAAR1, Fluo-8 calcium fluorescence, antagonist; inhibition, % at 3 µM; hit rate 1.5% among 360,000;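 active means inhibition above a per-plate cutoff, the mean inhibition of test compounds on that plate plus 3 SD, cut at about 49% in these data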;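 further: 0% = DMSO plus EC80 beta-PEA response and 100% = DMSO alone without agonist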
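Material: RD-HGA16 CHO cells with stable hTAAR1 and Gα16; Dosing: single nominal final test compound concentration of 3 µM; Schedule: seeding 17-24 h prior, 75-min 37 °C, 30-min RT dye loading; Detection: kinetic Fluo-8 calcium fluorescence measurement; Measure: % inhibition from peak post-agonist over basal fluorescence ratio; Benchmarks: vehicle and agonist controls.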
Numbers without * were called inactive. Hits are enriched below; roughly 3.9% of the tested compounds scored in any of these assays.

COC1=C/C(=C/c2c(N)n3nc(CC(=O)N4CCCCC4)sc3nc2=O)C=CC1=O was read as CRFR2-BP antag -59.3, CRFBP-R2 agonist 39.8, TMEM16A act inactive and TMEM16A inh inactive.
Screening Cc1ccc(NC(=O)CSC2=NN3CCCC(=O)N=C3S2)cc1Cl returned TAAR1 ag 42.0*, CRFR2-BP antag -0.7, CRFBP-R2 agonist 2.1, TMEM16A act inactive, TMEM16A inh inactive and TAAR1 antag 28.9.
`CCC(Sc1nnc(-c2ccco2)n1C)C(=O)Nc1nnc(C)s1` (stereo not given) gave TAAR1 ag -0.7, CRFR2-BP antag 3.7, CRFBP-R2 agonist 1.1, TMEM16A act inactive, TMEM16A inh inactive and TAAR1 antag -5.5.
For COc1ccc(Cn2c(SCc3ccc(C)cc3)nc3cc(OC)c(OC)cc3c2=N)cc1Cl the results were TAAR1 ag 40.7*, CRFR2-BP antag -0.6, CRFBP-R2 agonist 0.3, TMEM16A act inactive, TMEM16A inh inactive and TAAR1 antag 0.6.
COc1cc(C(=O)NC(=S)N(CCc2ccccc2)CCc2ccccc2)cc(OC)c1OC was read as TAAR1 ag 6.4, CRFR2-BP antag 49.6, CRFBP-R2 agonist -0.1, TMEM16A act inactive, TMEM16A inh inactive and TAAR1 antag 53.2*.
C=CCN1C(=O)CN=C1Nc1cccc(C)c1 was read as TAAR1 ag 11.9, CRFR2-BP antag 21.0, CRFBP-R2 agonist -1.9, TMEM16A act inactive, TMEM16A inh inactive and TAAR1 antag -10.5.
Screening C=CCn1c(O)c(C2=c3ccccc3=NC2=O)s/c1=N/c1nccs1 returned TAAR1 ag -0.3, CRFR2-BP antag 22.5, CRFBP-R2 agonist -1.6, TMEM16A act inactive, TMEM16A inh inactive and TAAR1 antag 16.6.
Screening CCN(CC)CCCN1C(=O)C(O)=C(C(=O)c2ccco2)C1c1ccc(OC(C)C)cc1 (stereo not given) returned TAAR1 ag 10.3, CRFR2-BP antag 0.2, CRFBP-R2 agonist -0.7, TMEM16A act inactive, TMEM16A inh inactive and TAAR1 antag 18.8.
Screening Cc1cccn2c(=O)c3cc(S(=O)(=O)c4ccccc4)c(=N)n(Cc4ccco4)c3nc12 returned TAAR1 ag -0.5, CRFR2-BP antag 6.9, CRFBP-R2 agonist 1.2, TMEM16A act inactive, TMEM16A inh inactive and TAAR1 antag -26.2.
COc1ccc(CCNC(=O)c2ccc(CNS(=O)(=O)c3ccc(C(C)(C)C)cc3)cc2)cc1OC was read as TAAR1 ag 15.2, CRFR2-BP antag -1.6, CRFBP-R2 agonist -1.9, TMEM16A act inactive, TMEM16A inh inactive and TAAR1 antag 56.2*.
Screening COc1ccc(CCNC(N)=S)cc1OC returned TAAR1 ag 0.9, CRFR2-BP antag 62.8*, CRFBP-R2 agonist -1.6, TMEM16A act inactive, TMEM16A inh inactive and TAAR1 antag -3.7.
Cc1ccc(S(=O)(=O)N2CCOCC2)cc1C(=O)NC1CCN(Cc2ccccc2)CC1 was read as TAAR1 ag -3.4, CRFR2-BP antag 56.3*, CRFBP-R2 agonist 2.8, TMEM16A act inactive and TAAR1 antag -12.9.
`CCNC(=O)OC[C@H]1O[C@H](C#Cc2ccc(C(C)(C)C)cc2)C=C[C@H]1O` gave TAAR1 ag 1.4 and TAAR1 antag -2.2.
`C[C@@H](C(=O)NCC1CC1)[C@@H]1C[C@@]1(C)[C@@H](NC(=O)OCc1ccccc1)c1ccccc1` gave TAAR1 ag 5.3, CRFR2-BP antag -2.5, CRFBP-R2 agonist -0.5, TMEM16A act inactive, TMEM16A inh inactive and TAAR1 antag -6.1.
COC(=O)c1sc(-c2ccc(Cl)cc2)cc1NC(=O)COCC(=O)O was read as TAAR1 ag 12.3, CRFR2-BP antag 21.4, CRFBP-R2 agonist -0.2, TMEM16A act inactive, TMEM16A inh inactive and TAAR1 antag 15.6.
OC(c1cccc(Cl)c1)c1nc(-c2cccc3cccnc23)cs1 (stereo not given) was read as TAAR1 ag -0.6 and TAAR1 antag -7.5.
Screening CCn1nc(C(=O)N2CCN(Cc3nc4ccccc4s3)CC2)c2ccccc2c1=O returned TAAR1 ag 32.9, CRFR2-BP antag 8.4, CRFBP-R2 agonist 0.2, TMEM16A act inactive and TAAR1 antag 56.9*.
For CCn1c(SCC(=O)N2CCCCC2)nc2c(c1=O)SCC2 the results were TAAR1 ag -1.9, CRFR2-BP antag 51.7*, CRFBP-R2 agonist -0.7, TMEM16A act inactive, TMEM16A inh inactive and TAAR1 antag -36.0.
Screening C=CCN(CC(=O)NCc1ccccc1)C(=O)c1csnn1 returned TAAR1 ag 3.0, CRFR2-BP antag 86.8*, CRFBP-R2 agonist 3.5, TMEM16A act inactive, TMEM16A inh inactive and TAAR1 antag 7.2.
For CCCn1c(N)c(C(=O)CSc2ncnc3sccc23)c(=O)n(C)c1=O the results were TAAR1 ag 8.9, CRFR2-BP antag -7.0, CRFBP-R2 agonist 1.2, TMEM16A act inactive and TAAR1 antag 19.0.
Cc1ccc(S(=O)(=O)N2CCCCC2)cc1C(=O)N(CCc1ccccc1)Cc1ccccc1 was read as TAAR1 ag 4.6, CRFR2-BP antag 67.0*, CRFBP-R2 agonist 3.8, TMEM16A act inactive, TMEM16A inh inactive and TAAR1 antag 12.3.
For Cc1cc(C)cc(Cn2c3ccc(NC(=O)NCCc4cccs4)cc3c(=O)n2C)c1 the results were TAAR1 ag 41.9* and TAAR1 antag 58.5*.
C=CCn1c(SCc2c(C)noc2C)nc2sc(C)c(C)c2c1=O was read as TAAR1 ag 0.2, CRFR2-BP antag 74.0*, CRFBP-R2 agonist -4.5, TMEM16A act inactive, TMEM16A inh inactive and TAAR1 antag 9.1.
Screening CCOc1cccc(CNCCO)c1OCc1ccc(Cl)cc1Cl returned TAAR1 ag 19.5, CRFR2-BP antag -32.0, CRFBP-R2 agonist 0.8, TMEM16A act inactive, TMEM16A inh inactive and TAAR1 antag 4.1.
N#Cc1ccccc1S(=O)(=O)N1CCN(CC(=O)NC(=O)NC2CCCCC2)CC1 was read as TAAR1 ag 5.6, CRFR2-BP antag -12.3, CRFBP-R2 agonist 3.1, TMEM16A act inactive, TMEM16A inh inactive and TAAR1 antag 10.3.
For COc1ccc2[nH]c3c(=O)n(N)c(=O)[nH]c3c2c1 the results were TAAR1 ag 4.0, CRFR2-BP antag 4.9, CRFBP-R2 agonist 1.1, TMEM16A act inactive, TMEM16A inh inactive and TAAR1 antag -0.5.
For CCC(CO)[n+]1c(C)cc(/C=C2\Sc3ccccc3N2Cc2ccccc2)cc1C (stereo not given) the results were TAAR1 ag 5.2, CRFR2-BP antag -102.6, CRFBP-R2 agonist 77.0*, TMEM16A act inactive, TMEM16A inh inactive and TAAR1 antag 5.5.
CC(=O)c1cc(NC(=O)c2ccc(Cl)cc2)c(=O)oc1/C=C/N(C)C was read as TAAR1 ag 23.6, CRFR2-BP antag -90.3, CRFBP-R2 agonist 79.3*, TMEM16A act inactive, TMEM16A inh inactive and TAAR1 antag 18.7.
